Measurements reported in publication PMC10061536 (ACS Omega, 2023).
In brackets after ≈: the same amount, converted by molar mass.

How the values were obtained:
glycation [1] = settings: cited from earlier work
[2] = target: Bovine serum albumin (BSA)-glucose model (Bos taurus, UniProt P02769); experiment: In vitro anti-glycation assay, BSA-glucose model; assay type: biochemical; settings: for inhibition at 100 ppm / inhibition at 200 ppm / inhibition at 400 ppm / inhibition at 600 ppm / inhibition at 800 ppm / inhibition at 1000 ppm: read-out: % age antiglycation inhibition
Bovine serum albumin (BSA)-glucose model, sequence (P02769 25-607): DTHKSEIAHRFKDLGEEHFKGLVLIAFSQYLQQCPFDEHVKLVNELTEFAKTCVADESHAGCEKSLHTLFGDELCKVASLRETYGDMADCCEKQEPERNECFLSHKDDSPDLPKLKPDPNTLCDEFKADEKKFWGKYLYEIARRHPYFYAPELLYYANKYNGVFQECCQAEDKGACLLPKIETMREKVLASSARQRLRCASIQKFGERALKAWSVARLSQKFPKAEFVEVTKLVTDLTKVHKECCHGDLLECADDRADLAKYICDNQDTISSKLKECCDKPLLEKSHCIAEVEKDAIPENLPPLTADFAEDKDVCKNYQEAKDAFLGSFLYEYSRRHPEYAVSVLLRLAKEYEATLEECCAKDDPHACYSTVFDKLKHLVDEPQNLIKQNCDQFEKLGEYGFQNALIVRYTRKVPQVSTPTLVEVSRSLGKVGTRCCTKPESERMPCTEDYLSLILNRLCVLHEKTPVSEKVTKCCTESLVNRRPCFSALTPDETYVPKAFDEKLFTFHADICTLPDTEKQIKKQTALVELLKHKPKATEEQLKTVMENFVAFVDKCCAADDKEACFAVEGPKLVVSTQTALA
Summary of the method: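 Glycation is read by measuring the fluorescence of glycated products on a spectrofluorometer.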

glycation [3] = settings: read-out: IC50, antiglycation; cited from earlier work
[4] = DPPH radical scavenging assay; settings: for IC50: read-out: IC50 (mM ± SEM), DPPH scavenged by 50%; for percentage antioxidant potential: at tested concentrations, IC50 not calculated
Summary of the method: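 Radical scavenging of DPPH by the test compound, with ascorbic acid as the reference.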

α-amylase = experiment: α-Amylase inhibition assay; assay type: biochemical; settings: for IC50: read-out: IC50 ± SEM, α-amylase inhibition

| IC50 [4] [mM] | inhibition at 100 ppm [2] [%] | inhibition at 200 ppm [2] [%] | inhibition at 400 ppm [2] [%] | inhibition at 600 ppm [2] [%] | inhibition at 800 ppm [2] [%] | inhibition at 1000 ppm [2] [%] | % age α-amylase inhibition (α-amylase; 1 μM) [%] | % age α-amylase inhibition (α-amylase; 5 μM) [%] | % age α-amylase inhibition (α-amylase; 10 μM) [%] | IC50 (α-amylase) [µM] | Structure (SMILES) | % age antioxidant potential ([4]; 3 mM) [%] | % age antioxidant potential ([4]; 6 mM) [%] | % age antioxidant potential ([4]; 9 mM) [%] | % age antioxidant potential ([4]; 12 mM) [%] | % age antioxidant potential ([4]; 15 mM) [%] | other results |
| --- | --- | --- | --- | --- | --- | --- | --- | --- | --- | --- | --- | --- | --- | --- | --- | --- | --- |
| 12.94 ± 0.01 | 79.9 | 81.8 | 83 | 84.6 | 86.2 | 87.1 | 37.06 | 49.08 | 61.72 | 7 ± 0.13 | COc1c(F)cccc1C=NNc1nc(-c2ccc(F)cc2)cs1 [3l, 2-(2-(3-Fluoro-2-methoxybenzylidene)hydrazinyl)-4-(4-fluorophenyl)thiazole] | 0.00 | 15.62 | 32.06 | 46.14 | 65.18 | – |
| – | 88 | 88.5 | 89.1 | 90 | 91.2 | 92.2 | 38.90 | 51.09 | 64.58 | 6.7 ± 0.08 | Fc1ccc(-c2csc(NN=Cc3cccc(C(F)(F)F)c3)n2)cc1 [3i, 4-(4-Fluorophenyl)-2-(2-(3-(trifluoromethyl)benzylidene)hydrazinyl)thiazole] | 0.00 | 8.64 | 18.87 | 32.26 | 46.53 | percentage antioxidant potential [4]: less than 50% |
| 18 ± 0.27 | 83.7 | 84.2 | 85.5 | 86.4 | 88.2 | 89.5 | 33.07 | 43.03 | 57.18 | 7.69 ± 0.18 | CSc1ccccc1C=NNc1nc(-c2ccc(F)cc2)cs1 [3o, 4-(4-Fluorophenyl)-2-(2-(2-(methylthio)benzylidene)hydrazinyl)thiazole] | 0.00 | 7.68 | 18.22 | 30.15 | 53.73 | – |
| – | 24.3 | 34.6 | 48.8 | 54.3 | 66.6 | 74.6 | 38.00 | 49.56 | 62.75 | 6.9 ± 0.23 | CC(=NNc1nc(-c2ccc(F)cc2)cs1)c1ccc(F)cc1 [3g, 4-(4-Fluorophenyl)-2-(2-(1-(4-fluorophenyl)ethylidene)hydrazinyl)thiazole] | 0.00 | 0.00 | 0.00 | 0.00 | 8.45 | percentage antioxidant potential [4]: less than 50%; IC50 [2]: 1770 µM |

Second part, the compound before the results:

| Structure (SMILES) | IC50 [4] [mM] | inhibition at 100 ppm [2] [%] | inhibition at 200 ppm [2] [%] | inhibition at 400 ppm [2] [%] | inhibition at 600 ppm [2] [%] | inhibition at 800 ppm [2] [%] | inhibition at 1000 ppm [2] [%] | % age α-amylase inhibition (α-amylase; 1 μM) [%] | % age α-amylase inhibition (α-amylase; 5 μM) [%] | % age α-amylase inhibition (α-amylase; 10 μM) [%] | IC50 (α-amylase) [µM] | % age antioxidant potential ([4]; 3 mM) [%] | % age antioxidant potential ([4]; 6 mM) [%] | % age antioxidant potential ([4]; 9 mM) [%] | % age antioxidant potential ([4]; 12 mM) [%] | % age antioxidant potential ([4]; 15 mM) [%] | other results |
| --- | --- | --- | --- | --- | --- | --- | --- | --- | --- | --- | --- | --- | --- | --- | --- | --- | --- |
| N=C(N)NN [amino guanidine, reference compound] | – | – | – | – | – | – | – | – | – | – | – | – | – | – | – | – | IC50, antiglycation (glycation [1]): 394 ± 1 µg/mL (≈ 5.32 mM); % age antiglycation inhibition ([2]; 100 ppm): 85.190%; % age antiglycation inhibition ([2]; 200 ppm): 86.141%; % age antiglycation inhibition ([2]; 400 ppm): 87.143%; % age antiglycation inhibition ([2]; 600 ppm): 88.011%; % age antiglycation inhibition ([2]; 800 ppm): 88.866%; % age antiglycation inhibition ([2]; 1000 ppm): 89.657%; IC50 (glycation [3]): 25.5 ± 0.337 µM |
| COc1cc(Br)c(C=NNc2nc(-c3ccc(F)cc3)cs2)cc1OC [3a, 2-(2-(2-Bromo-4,5-dimethoxybenzylidene)hydrazinyl)-4-(4-fluorophenyl)thiazole] | 12.39 ± 0.1 | 80.9 | 82.1 | 84.8 | 85.9 | 87 | 89.9 | 35.96 | 51.11 | 69.11 | 6.41 ± 0.09 | 0.00 | 18.82 | 32.72 | 47.58 | 67.95 | – |
| CC(CCc1ccccc1)=NNc1nc(-c2ccc(F)cc2)cs1 [3c, 4-(4-Fluorophenyl)-2-(2-(4-phenylbutan-2-ylidene)hydrazinyl)thiazole] | 11.4 ± 0.12 | 67.6 | 68.9 | 69.7 | 75.7 | 77.9 | 81.6 | 30.03 | 45.41 | 58.12 | 7.52 ± 0.05 | 0.00 | 11.13 | 34.28 | 57.51 | 73.34 | – |
